Reference: ChEMBL document CHEMBL1671785, “Synthesis, physical-chemical characterisation and biological evaluation of novel 2-amido-3-hydroxypyridin-4(1H)-ones: Iron chelators with the potential for treating Alzheimer's disease” (Bioorg Med Chem, 2011)
The source made the active and inactive calls. No cut-off for these calls is given here.

What was measured:
[1] = Lipophilicity, log D of the compound at pH 7.4; assay type: physicochemical; conditions: buffer
Summary of the method: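 After centrifugal separation, the loss of aqueous-phase absorbance gives the octanol/buffer concentration ratio.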

[2] = Iron chelating activity of the compound; assay type: functional
Summary of the method: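 Affinity is given as pM, the negative log of free Fe(III), at total metal 10⁻⁶ M and total ligand 10⁻⁵ M, pH 7.4. Stability constants come from automated potentiometric/spectrophotometric titration in 0.1 M KCl at 25 °C with 5 min equilibration per 0.1 pH step. Data analysed by pHab.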

[3] = biological target: Tyrosine 3-monooxygenase (Rattus norvegicus) (UniProt P04177); experiment: Inhibition of tyrosine hydroxylase in rat striata at 10 uM after 20 mins
Summary of the method: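 Rat striatal homogenate (1:9 in 0.32 M sucrose, about 3 mg tissue) in 0.5 M potassium phosphate, pH 6.0, with m-hydroxybenzylhydrazine, 1 mM 6,7-dimethyltetrahydropterine and chelator (1–100 µM). The reaction is started with L-tyrosine (0.4 mM final) for 20 min at 37 °C. L-DOPA is extracted on alumina and quantified by HPLC against α-methyldopa. Triplicate; non-enzymatic background measured using 3-iodotyrosine.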

[4] = Association constant pKa of the compound; assay type: physicochemical
Summary of the method: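 Ligand pKa by automated potentiometric titration with spectral scans in 0.1 M KCl at 25 ± 0.1 °C. pH was raised or lowered in 0.1-unit steps with KOH or HCl, and readings were taken once pH drifted by <0.001 over 3 s. A 1 min equilibration was used at each step before analysis of the titration data.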

[5] = Inhibition of soybean lipoxygenase after 15 mins; parameters: species or system Glycine max
Glycine max [6] = experiment: Inhibition of soybean lipoxygenase at 100 uM after 15 mins
Glycine max [7] = experiment: Inhibition of soybean lipoxygenase at 10 uM after 15 mins
Summary of the method: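 Soybean lipoxygenase in 0.2 M borate buffer, pH 9, was pre-incubated 15 min with the compound (100 µM solution, 10 µM final in cuvette). The reaction was started with linoleic acid (1 mM). Linoleic hydroperoxide formation was followed at 234 nm for 10 min, and rates were computed using ε = 23600 M⁻¹ cm⁻¹.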

Cortical neurone = experiment: Neuroprotective activity against FeNTA-induced loss of synaptic integrity in rat cortical neurones assessed as damage to cell bodies at 30 uM by phase contrast microscopy; assay type: functional

Chain of Tyrosine 3-monooxygenase (Rattus norvegicus) (P04177 whole entry): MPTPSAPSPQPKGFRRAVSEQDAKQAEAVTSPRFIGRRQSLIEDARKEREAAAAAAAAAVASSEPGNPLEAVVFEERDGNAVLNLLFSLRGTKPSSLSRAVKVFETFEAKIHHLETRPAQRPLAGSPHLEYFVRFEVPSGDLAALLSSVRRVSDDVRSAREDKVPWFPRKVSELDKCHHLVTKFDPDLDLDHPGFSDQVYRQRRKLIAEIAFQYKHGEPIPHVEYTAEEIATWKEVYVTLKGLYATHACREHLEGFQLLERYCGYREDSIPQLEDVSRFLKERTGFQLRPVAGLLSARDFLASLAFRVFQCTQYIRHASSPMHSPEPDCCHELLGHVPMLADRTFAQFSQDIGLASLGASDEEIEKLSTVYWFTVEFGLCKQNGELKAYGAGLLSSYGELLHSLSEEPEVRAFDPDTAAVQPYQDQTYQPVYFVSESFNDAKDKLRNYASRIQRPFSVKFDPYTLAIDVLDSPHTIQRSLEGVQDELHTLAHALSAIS

Row | Compound | logD [1] | Activity [2] | Activity [3] | pKa [4] | EC50 [5] | inhibition (Glycine max [6]) | inhibition (Glycine max [7]) | Activity (Cortical neurone)
1 | Cl.O=C(N[C@@H](Cc1ccccc1)C(=O)NCc1ccccc1)c1nccc(O)c1O | 0.9 | 21.5 | Active | 6 | 52 µM | 60% | 30.2% | 
2 | CNC(=O)[C@H](Cc1ccccc1)NC(=O)c1nccc(O)c1O.Cl | -0.11 | 21.4 | Active | 6.1 | 25 µM | 71% | 27.6% | 
3 | C[C@H](NC(=O)c1nccc(O)c1O)C(=O)NCc1ccccc1.Cl | 0.03 | 18.9 | inactive | 6 | 80 µM | 54% | 3.3% | Active
4 | CC(C)CNC(=O)CNC(=O)c1nccc(O)c1O.Cl | -0.33 | 20.6 |  | 6.2 | 44 µM | 70% | 9.3% | 
5 | CC(C)CNC(=O)[C@H](Cc1ccccc1)NC(=O)c1nccc(O)c1O.Cl | 0.39 | 20.4 | Active | 6 | 13 µM | 81% | 46.5% | 
6 | CNC(=O)CNC(=O)c1nccc(O)c1O.Cl | -1.42 | 20.8 |  | 6.3 | 56 µM | 68% | 19.3% | 
7 | Cl.O=C(CNC(=O)c1nccc(O)c1O)NCc1ccccc1 | 0.01 | 19.1 |  | 6.2 | 54 µM | 62% | 8.3% | 
8 | CCc1c(O)c(=O)ccn1CC |  |  |  |  | 11 µM | 87.4% | 43% | 
9 | CNC(=O)[C@H](C)NC(=O)c1nccc(O)c1O.Cl | -1.1 | 19.1 | inactive | 6 | 66 µM | 61% | 2.7% | 
10 | CC(C)CNC(=O)[C@H](C)NC(=O)c1nccc(O)c1O.Cl | -0.08 | 19.2 |  | 6 | 37 µM | 71% | 15.3% | 
11 | Cc1c(O)c(=O)ccn1C [DEFERIPRONE] |  |  |  |  | 64 µM | 58% |  | 
